RGS4 act – RGS4 potentiators or activators, primary screen, cell-based, HEK293 M3R inducible RGS4, calcium flux | carbachol calcium flux Fluo4; stronger effect = lower value | B-score at 10 µM | 310,000 tested, 0.92% active | AID 463111, 2010;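 active means B-score of the integrated calcium signal more than 4 SD below the library mean, with starting fluorescence not abnormally high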;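 further: negative B-score means reduced calcium response which marks RGS4 activation or potentiation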
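System: HEK293 FlpIn-TREx cells, stable M3R, doxycycline-inducible RGS4. Timing: overnight RGS4 induction, 30 min dye load 37 °C, 20 min compound RT. Also added: carbachol, ECmax concentration. Measured by: Fluo4 fluorescence kinetic imaging of calcium. Evaluation: integrated calcium ratio converted to B score.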
MrgX1 antagonist – antagonists of human MrgX1 receptor, primary screen, HEK293 cells, Fluo-4 calcium flux. 310,000 tested, 1.3% active. BAM8-22 antagonism; stronger effect = lower value. B-score at 10 µM. Mas-related G-protein coupled receptor member X1 (Homo sapiens), Q96LB2;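 active means calcium-response B-score plate-corrected more than 3 library SD below zero, starting fluorescence within 5 deviations, no agonist response on first addition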;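 further: peak minus trough fluorescence over baseline after final BAM8-22 challenge near maximal dose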
Target sequence (Q96LB2 whole entry, looked up): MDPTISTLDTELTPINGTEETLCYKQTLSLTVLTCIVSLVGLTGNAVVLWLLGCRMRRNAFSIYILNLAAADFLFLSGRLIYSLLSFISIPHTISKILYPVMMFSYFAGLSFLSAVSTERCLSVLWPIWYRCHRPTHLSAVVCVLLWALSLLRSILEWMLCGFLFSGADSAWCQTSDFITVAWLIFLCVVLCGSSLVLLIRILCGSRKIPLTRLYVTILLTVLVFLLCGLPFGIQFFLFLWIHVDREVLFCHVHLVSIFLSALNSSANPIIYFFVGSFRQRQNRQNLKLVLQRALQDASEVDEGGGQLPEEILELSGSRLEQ
RGS4 inh – RGS4 inhibitors, primary screen, cell-based, HEK293 M3R inducible RGS4, calcium flux. AID 463165, 2010. Fluo-4 calcium flux; stronger effect = higher value; triggered by carbachol at its EC20. 310,000 tested, 0.45% active. Regulator of G-protein signaling 4 (Homo sapiens), P49798. B-score at 10 µM;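 active means B-score, a plate-corrected calcium signal, over three deviations above library mean, with baseline fluorescence within five deviations of library mean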;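 further: RGS4 expression induced by doxycycline in cells with stable M3 receptor; B-score is computed from the integrated fluorescence ratio over baseline after carbachol; higher B-score means a larger calcium signal and so more RGS4 inhibition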
Target sequence (P49798 whole entry, looked up): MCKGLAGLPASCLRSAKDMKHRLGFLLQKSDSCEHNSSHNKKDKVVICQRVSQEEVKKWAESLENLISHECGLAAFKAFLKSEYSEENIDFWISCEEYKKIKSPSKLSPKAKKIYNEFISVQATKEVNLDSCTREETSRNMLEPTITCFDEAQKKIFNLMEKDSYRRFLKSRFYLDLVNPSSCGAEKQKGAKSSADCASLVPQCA
MrgX1 PAM – positive allosteric modulators of MrgX1, primary screen, HEK293 cells, Fluo-4 calcium flux; Mas-related G-protein coupled receptor member X1 (Homo sapiens), Q96LB2; FDSS; stronger effect = higher value; B-score at 10 µM; 310,000 tested, 0.63% active; AID 588675, 2011;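 active means plate-corrected calcium response at least 3 library SD above typical, normal starting fluorescence, not activating the receptor alone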;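 further: compound read alongside a low EC10 to EC30 dose of BAM8-22 agonist; peak minus trough fluorescence over baseline measured at the second addition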
MrgX1 ag – agonists of human MrgX1 receptor, primary screen, HEK293 cells, Fluo-4 calcium flux | AID 588627, 2011 | B-score at 10 µM | 310,000 tested, 0.44% active | Fluo-4 calcium fluorescence, agonist mode; stronger effect = higher value;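 active means calcium response B-score plate-corrected fluorescence ratio at least 3 library SD, with starting fluorescence B-score inside 5 SD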
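Assay system: MrgX1-expressing HEK293 cells / Amount: fifteen thousand cells per well / Doses: test compound in the initial addition of three / Timing: cells plated overnight, dye loaded 0.5 h 37 °C, 0.5 h room temperature / Technique: kinetic calcium dye fluorescence, Fluo-4 NW / Control set: positive and negative controls per plate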
A number is an active result; i = inactive; nt = not tested or not shown. Sampled rows, rich in hits. Any-hit rate of the full collection: about 3.5%.

SMILES | RGS4 act | MrgX1 antagonist | RGS4 inh | MrgX1 PAM | MrgX1 ag
CC(=O)Nc1ccc(S(=O)(=O)NCCC(=O)OCc2csc(CC(=O)Nc3ccccc3C)n2)cc1 | i | -4.54 | i | i | i
CCCCN(C(=O)C(C)Oc1cccc(Cl)c1)c1c(N)n(CCC)c(=O)[nH]c1=O (stereo not drawn) | i | -5.11 | i | i | i
CCOc1ccc(CCNc2nc3ccc(C)cc3n3cnnc23)cc1OCC | i | i | i | i | i
COc1ccccc1-c1nc(SCC(=O)Nc2cc(C)on2)c2c(=O)n(C)c(=O)n(C)c2n1 | i | i | i | i | i
CCOC(=O)C1CCN(C(=O)CCNC(=O)c2cc(OC)c(OC)c(OC)c2)CC1 | i | i | i | i | i
CCCCC1CC(CSC(=N)N)OC1=O (stereo not drawn) | i | i | i | i | i
O=C(Cn1cnc([N+](=O)[O-])c1)c1ccc(F)cc1 | i | i | i | 10.9 | i
COc1cccc(C2=CC(c3ccc(N(C)C)cc3)n3ncnc3N2)c1 (stereo not drawn) | i | i | i | i | 48.5
Cn1cc([N+](=O)[O-])c(C(=O)NNC(=O)c2ccc([N+](=O)[O-])cc2)n1 | i | -5.35 | i | i | i
OC1(c2cccs2)CN(c2ccc(Br)cc2)C2=[N+]1CCCS2 (stereo not drawn) | -7.17 | i | i | 13.3 | i
Cc1c(/C=N/NC(=O)c2ccccc2O)c2ccccn2c1C(=O)c1ccc(F)cc1 | i | -7.1 | i | i | i
Cc1cc(C(=O)N/N=C/C=C/c2ccc(Br)cc2)n[nH]1 | i | -5.6 | i | i | i
COc1ccc(-c2nn(-c3ccccc3)cc2/C=C2/SC(=S)N(CCC(=O)O)C2=O)cc1 | -7.23 | -6.04 | i | i | i
Oc1ccccc1-c1nc(NCC2CCCO2)c2ccccc2n1 (stereo not drawn) | -8.4 | i | i | i | i
Cc1ccc(CSc2nnc(SCC(=O)N/N=C/c3ccc(C(=O)O)cc3)s2)cc1 | i | -5.2 | i | i | i
O=C(/C=C/c1ccc(O)c(O)c1)NC(=O)c1ccccc1O | i | -7.75 | i | i | i
Cc1cccc(C(=O)Nc2ccc(C(=O)/C=C/c3ccncc3)cc2)c1 | i | i | i | 10.6 | i
COc1ccccc1NC(=O)CCC(=O)N(Cc1ccc(OC)c(OC)c1)c1nccs1 | i | -7.4 | i | i | i
CC(C)NC(C(=O)Nc1cc(Cl)cc(Cl)c1)c1ccccc1 (stereo not drawn) | i | i | i | i | i
CCOC(=O)c1sc(Nc2ccccc2)nc1C | i | i | i | i | i
CC1=NN(c2ccc([N+](=O)[O-])cc2)C(c2ccccc2)C1 (stereo not drawn) | i | i | i | i | i
CC(C)N1CCc2c(sc(NC(=O)Cc3ccccc3)c2C(N)=O)C1 | i | i | i | i | i
CCc1ccc(-n2cc(-c3ccc(F)cc3)[n+]3c2SCCC3)cc1 | -7.3 | i | i | i | i
COc1ccccc1N(Cc1cc2cccc(C)c2[nH]c1=O)C(=O)C(C)C | i | i | i | i | i
CCCN(C(=O)CSCc1ccccc1C)c1c(N)n(Cc2ccccc2)c(=O)[nH]c1=O | i | -7.2 | i | i | i
SMILES | RGS4 act | MrgX1 antagonist | RGS4 inh | MrgX1 PAM | MrgX1 ag
CS(=O)(=O)C1=NSC2=NC(=O)/C(=C\c3ccc(OC(=O)c4ccco4)cc3)C(=N)N21 | i | i | i | 25 | i
Cc1cccc(C)c1NC(=O)/C(=C/c1ccco1)c1ccccc1 | i | i | i | 12 | i
O=C(CC1CCCCC1)Nc1ncn[nH]1 | i | i | i | i | i
Cc1ccsc1CN(C(=O)c1ccc([N+](=O)[O-])cc1)C1CCS(=O)(=O)C1 (stereo not drawn) | i | i | i | i | i
COc1ccc2c(c1)c(=O)c(C(=O)c1ccc(C)cc1)cn2CC(=O)Nc1ccc(F)cc1 | i | i | i | i | i
CCc1ccc([C@@H]2CC=C(C(=O)O)[C@H](c3ccccc3F)N2S(=O)(=O)c2ccc(C)cc2)cc1 | nt | i | nt | 6.8 | i
COc1ccc(/C=C2/SC(=O)N(NS(=O)(=O)c3ccccc3)C2=S)cc1OC | i | i | i | i | 27
COCCNC(=O)c1cccc(OC2CCN(Cc3ccc(OC(F)F)cc3)CC2)c1 | i | i | i | i | i
O=C(COC(=O)/C=C/c1ccccc1)NCC1CCCO1 (stereo not drawn) | i | i | i | 9.8 | i
O=C1CCCN1CCCNc1ncnc2c1[nH]c1ccc(Cl)cc12 | i | i | i | i | 37
CCOC(=O)c1cnc2ccc(C(=O)OC)cc2c1NCCc1ccc(OC)c(OC)c1 | i | -6.43 | i | i | i
Cc1cccc(N(Cc2cc3ccccc3[nH]c2=O)C(=O)c2cccs2)c1 | i | i | i | i | i
CCn1nc(CC(=O)Nc2ccc(-n3cnnn3)c(OC)c2)c2ccccc2c1=O | i | -5.2 | i | i | i
N#CCSc1nnc(-c2ccc3c(c2)OCO3)o1 | i | i | i | i | i
COC(=O)c1c(NC(=O)c2ccco2)sc(C(=O)N(C)C)c1C | i | i | i | i | i
O=C(COc1ccccc1[N+](=O)[O-])N(Cc1cccc(Br)c1)C1CCS(=O)(=O)C1 (stereo not drawn) | i | i | i | i | i
O=C(Nc1ccc(OCC(F)(F)C(F)F)c(C(F)(F)F)c1)c1ccc(Cl)cc1 | -7.76 | i | i | i | i
NS(=O)(=O)c1cc(C(=O)NC2CCSc3ccccc32)ccc1Cl (stereo not drawn) | i | i | i | i | 62
COCCNC(=O)CN1C(=O)/C(=C/c2ccccc2)Oc2ccc(C(C)(C)C)cc21 | i | i | i | i | i
CC1CN(Cc2nc3c(c(=O)n(C)c(=O)n3C)n2CCc2ccccc2)CC(C)O1 (stereo not drawn) | i | i | i | i | i
COc1ccc(C(=O)NC(C)c2nnc(SCC(=O)Nc3nc4ccccc4s3)n2C)cc1 (stereo not drawn) | i | i | i | i | i
CC(=O)N[C@@H](C)C(=O)N1CCN(S(=O)(=O)c2ccc(Cl)cc2)CC1 | i | i | i | i | i
Cc1ccc(C(NC(=O)N2CCCC2)C(Cl)Cl)cc1F (stereo not drawn) | i | -4.8 | i | i | i
CNC(=S)N/N=C/c1c2ccccc2c(Cl)c2ccccc12 | i | i | i | i | i
O=C(C1CCCO1)N1CCN(C(=S)Nc2ccccc2Cl)CC1 (stereo not drawn) | i | i | i | i | i

Compound activity from PubChem BioAssay.
